Results reported in ChEMBL document CHEMBL3244147 (J Med Chem, 1978).
Activity calls are given as the source filed them. The calls are words filed in the database; no cut-off is given here. Where a SMILES comes first, the peptide text is derived from it. The star is where a group is joined. NH(4-N(CH2CH2Cl)2-phenyl) = ClCCN(CCCl)c1ccc(N*)cc1; Cbz = O=C(OCc1ccccc1)*

How the values were obtained:
[1] = Toxicity in ip dosed CF1 mouse after 14 days of injection; assay type: organism-based; settings: in vivo
How it was run: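 Female Carworth Farms mice, 16-20 g. Compound was suspended in 1% aqueous methylcellulose (ultrasonicated if insoluble) and diluted to doses of 4-324 mg/kg, given as 0.45 mL per mouse by a single intraperitoneal injection. Five mice per dose; survivors were counted at 14 days. LD50 is expressed in μmol/kg.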

Sarcoma-180 [2] = test: Antitumor activity against mouse Sarcoma 180 at 10 to 50% of LD50; assay type: functional
How it was run: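 Mice carrying well-advanced Sarcoma-180 tumours received a single intraperitoneal dose.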

Liver [3] = test: Prodrug conversion in mouse liver homogenate assessed as release of labelled carbobenzyloxy-L-pro-lyl-L-leucine; assay type: ADME, tissue-based
[4] = Prodrug conversion in pig liver homogenate assessed as cleavage of labelled compound; assay type: ADME, tissue-based, Sus scrofa
Liver [5] = test: Prodrug conversion in guinea pig liver homogenate assessed as cleavage of labelled compound; assay type: ADME, tissue-based, Cavia porcellus
[6] = Prodrug conversion in pig liver homogenate assessed as release of labelled carbobenzyloxy-L-pro-lyl-L-leucine; assay type: ADME, tissue-based, Sus scrofa
Sarcoma-180 [7] = test: Drug metabolism assessed as mouse Sarcoma 180 homogenate-mediated compound disappearance after 24 hrs by TLC autoradiography; assay type: ADME; settings: sarcoma-180, 24 h
How it was run: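 S-180 tumour tissue (0.85 g) was homogenised in cold pH 7.3 calcium acetate/DMSO buffer containing actidione, then spun at 5000 rpm for 10 min. The supernatant replaced enzyme in the collagenase-type assay with 14C-labelled substrate (2 mg/mL in DMSO) in 28% DMSO reaction mixture. Disappearance and products were read by TLC autoradiography.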

Liver [8] = test: Prodrug conversion in mouse liver homogenate assessed as cleavage of labelled compound; assay type: ADME, tissue-based
[9] = Drug metabolism assessed as bacterial collagenase-mediated compound disappearance after 24 hrs by TLC autoradiography; assay type: ADME
How it was run: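 14C-labelled substrate at 2 mg/mL in dimethyl sulfoxide. 0.3 mL of it was mixed with 0.95 mL of pH 7.3 barbiturate/acetate/NaCl buffer containing calcium acetate, actidione and DMSO; the reaction mixture was 28% DMSO. The buffer held 5 mg bacterial collagenase (375 units/mg). Controls had no enzyme, trypsin or bovine serum albumin. Products were followed by TLC autoradiography.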

Liver [10] = test: Prodrug conversion in rat liver homogenate assessed as cleavage of labelled compound; assay type: ADME, tissue-based
Liver [11] = test: Prodrug conversion in rat liver homogenate assessed as release of labelled carbobenzyloxy-L-pro-lyl-L-leucine; assay type: ADME, tissue-based
Liver [12] = test: Prodrug conversion in guinea pig liver homogenate assessed as release of labelled carbobenzyloxy-L-pro-lyl-L-leucine; assay type: ADME, tissue-based, Cavia porcellus

O=C(CNC(=O)[C@@H]1CCCN1C(=O)OCc1ccccc1)Nc1ccc(N(CCCl)CCCl)cc1
LD50 at 336 h [1]: 119 µmol/kg

CC(C)C[C@H](NC(=O)[C@@H]1CCCN1C(=O)[C@@H](C)NC(=O)OC(C)(C)C)C(=O)NCC(=O)N1CCC[C@H]1C(=O)NCC(=O)Nc1ccc(N(CCCl)CCCl)cc1
LD50 at 336 h [1]: 94.5 µmol/kg

CC(C)C[C@H](NC(=O)[C@@H]1CCCN1C(=O)[C@H](N)Cc1ccccc1)C(=O)NCC(=O)N1CCC[C@H]1C(=O)NCC(=O)Nc1ccc(N(CCCl)CCCl)cc1.O=C(O)C(F)(F)F
LD50 at 336 h [1]: 106 µmol/kg

CC(C)C[C@H](NC(=O)[C@@H]1CCCN1C(=O)[C@@H](CCCCNC(=O)OC(C)(C)C)NC(=O)OC(C)(C)C)C(=O)NCC(=O)N1CCC[C@H]1C(=O)NCC(=O)Nc1ccc(N(CCCl)CCCl)cc1
LD50 at 336 h [1]: 100 µmol/kg

NCC(=O)N1CCC[C@H]1C(=O)NCC(=O)Nc1ccc(N(CCCl)CCCl)cc1.O=C(O)C(F)(F)F
LD50 at 336 h [1]: 19.7 µmol/kg

CC(C)C[C@H](NC(=O)[C@@H]1CCCN1C(=O)[C@H](N)CCCCN)C(=O)NCC(=O)N1CCC[C@H]1C(=O)NCC(=O)Nc1ccc(N(CCCl)CCCl)cc1.O=C(O)C(F)(F)F
Activity (Sarcoma-180 [2]): inactive | LD50 at 336 h [1]: 78 µmol/kg

CC(C)C[C@H](N)C(=O)NCC(=O)N1CCC[C@H]1C(=O)NCC(=O)Nc1ccc(N(CCCl)CCCl)cc1.O=C(O)C(F)(F)F (H-LGPG-{NH(4-N(CH2CH2Cl)2-phenyl)})
LD50 at 336 h [1]: 10.4 µmol/kg

CC(C)C[C@H](NC(=O)[C@@H]1CCCN1C(=O)OCc1ccccc1)C(=O)NCC(=O)N1CCC[C@H]1C(=O)NCC(=O)Nc1ccc(N(CCCl)CCCl)cc1 (Cbz-PLGPG-{NH(4-N(CH2CH2Cl)2-phenyl)})
Activity (Sarcoma-180 [2]): inactive | LD50 at 336 h [1]: 123 µmol/kg

CC(C)C[C@H](NC(=O)[C@@H]1CCCN1C(=O)[C@@H](Cc1ccccc1)NC(=O)OC(C)(C)C)C(=O)NCC(=O)N1CCC[C@H]1C(=O)NCC(=O)Nc1ccc(N(CCCl)CCCl)cc1
LD50 at 336 h [1]: 105 µmol/kg

CC(C)C[C@H](NC(=O)[C@@H]1CCCN1C(=O)O[14CH2]c1ccccc1)C(=O)NCC(=O)N1CCC[C@H]1C(=O)NCC(=O)Nc1ccc(N(CCCl)CCCl)cc1
Drug metabolism (Liver [3]): metabolite_detected | Drug metabolism [4]: metabolite_detected | Drug metabolism (Liver [5]): metabolite_detected | Drug metabolism [6]: metabolite_detected | Drug metabolism (Sarcoma-180 [7]): metabolite_detected | Drug metabolism (Liver [8]): metabolite_detected | Drug metabolism [9]: metabolite_detected | Drug metabolism (Liver [10]): metabolite_detected | Drug metabolism (Liver [11]): metabolite_detected | Drug metabolism (Liver [12]): metabolite_detected
